The nature of series [1]: Half life in Sprague-Dawley rat at 2 mg/kg, iv. The series is classed as ADME, organism-based. Particulars: in vivo; call rule not given here. Also noted: dose 2 mg/kg, route intravenous. Put shortly: (§1)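 SD rats received 2 mg/kg iv in 50% DMSO/50% PEG200, or 10 mg/kg po in 2% Tween/0.5% methyl cellulose in water. PK parameters come from each route.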
Series [2] is described as follows: AUC in Sprague-Dawley rat at 2 mg/kg, iv. Format: ADME, organism-based. Also noted: dose 2 mg/kg, route intravenous. The settings on record: plasma. Put shortly:
as §1

The target of series [3] is T1, 11-beta-hydroxysteroid dehydrogenase type 2 (Homo sapiens, UniProt P80365).
T1 sequence (P80365 whole entry): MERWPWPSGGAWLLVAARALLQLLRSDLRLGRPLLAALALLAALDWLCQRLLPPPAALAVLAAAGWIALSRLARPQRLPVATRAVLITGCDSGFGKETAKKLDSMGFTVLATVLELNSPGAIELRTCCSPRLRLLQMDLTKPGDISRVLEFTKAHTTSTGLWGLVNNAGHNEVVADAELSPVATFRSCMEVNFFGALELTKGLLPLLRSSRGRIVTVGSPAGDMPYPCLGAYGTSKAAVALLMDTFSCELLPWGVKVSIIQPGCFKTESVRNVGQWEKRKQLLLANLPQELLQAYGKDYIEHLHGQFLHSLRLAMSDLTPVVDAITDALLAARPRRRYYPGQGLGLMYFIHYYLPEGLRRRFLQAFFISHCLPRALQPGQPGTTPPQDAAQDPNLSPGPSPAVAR
Briefly: Inhibition of human 11beta-HSD2 expressed in CHO cells using […] as substrate incubated for 30 mins prior to substrate addition measured after 120 mins by scintillation counting analysis. Format: cell-based.

Series [4] relates to Salmonella typhimurium. Description: Genotoxicity in Salmonella typhimurium by Ames test. The series is classed as toxicity, organism-based. Particulars: salmonella enterica subsp. enterica serovar typhimurium. Background: The Ames test detects mutagens through reverse mutation in bacteria.
For series [5], the species on record is Mus musculus. Briefly: Antidiabetic activity in C57B6 DIO mouse assessed as reduction in fed insulin level at 0.3 mg/g of food after 31 days by HPLC analysis relative to untreated control. Format: functional. Also noted: scale not given: the % may be the effect or the level left. Put shortly: (§2)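 Male C57B6 mice, 5.5–7 months old, kept on a 35.5% fat diet for 4 months. Compound was mixed into food at 0.3 mg drug/g food for 31 days. Controls received diet 12492. Glucose and insulin were measured fed and fasting.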

Series [6] in a line: Half life in Beagle dog at 2 mg/kg, iv. Also noted: dose 2 mg/kg, route intravenous. Particulars: in vivo. Format: ADME, organism-based, Canis lupus familiaris. The gist of the method:
(§3)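 Male dogs were given 2 mg/kg intravenously in 50% DMSO/50% PEG200.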

Series [7] deals with Voltage-gated inwardly rectifying potassium channel KCNH2 (Homo sapiens, UniProt Q12809). Briefly: Activity at human ERG at 33 uM.
Chain of Voltage-gated inwardly rectifying potassium channel KCNH2 (Q12809 whole entry): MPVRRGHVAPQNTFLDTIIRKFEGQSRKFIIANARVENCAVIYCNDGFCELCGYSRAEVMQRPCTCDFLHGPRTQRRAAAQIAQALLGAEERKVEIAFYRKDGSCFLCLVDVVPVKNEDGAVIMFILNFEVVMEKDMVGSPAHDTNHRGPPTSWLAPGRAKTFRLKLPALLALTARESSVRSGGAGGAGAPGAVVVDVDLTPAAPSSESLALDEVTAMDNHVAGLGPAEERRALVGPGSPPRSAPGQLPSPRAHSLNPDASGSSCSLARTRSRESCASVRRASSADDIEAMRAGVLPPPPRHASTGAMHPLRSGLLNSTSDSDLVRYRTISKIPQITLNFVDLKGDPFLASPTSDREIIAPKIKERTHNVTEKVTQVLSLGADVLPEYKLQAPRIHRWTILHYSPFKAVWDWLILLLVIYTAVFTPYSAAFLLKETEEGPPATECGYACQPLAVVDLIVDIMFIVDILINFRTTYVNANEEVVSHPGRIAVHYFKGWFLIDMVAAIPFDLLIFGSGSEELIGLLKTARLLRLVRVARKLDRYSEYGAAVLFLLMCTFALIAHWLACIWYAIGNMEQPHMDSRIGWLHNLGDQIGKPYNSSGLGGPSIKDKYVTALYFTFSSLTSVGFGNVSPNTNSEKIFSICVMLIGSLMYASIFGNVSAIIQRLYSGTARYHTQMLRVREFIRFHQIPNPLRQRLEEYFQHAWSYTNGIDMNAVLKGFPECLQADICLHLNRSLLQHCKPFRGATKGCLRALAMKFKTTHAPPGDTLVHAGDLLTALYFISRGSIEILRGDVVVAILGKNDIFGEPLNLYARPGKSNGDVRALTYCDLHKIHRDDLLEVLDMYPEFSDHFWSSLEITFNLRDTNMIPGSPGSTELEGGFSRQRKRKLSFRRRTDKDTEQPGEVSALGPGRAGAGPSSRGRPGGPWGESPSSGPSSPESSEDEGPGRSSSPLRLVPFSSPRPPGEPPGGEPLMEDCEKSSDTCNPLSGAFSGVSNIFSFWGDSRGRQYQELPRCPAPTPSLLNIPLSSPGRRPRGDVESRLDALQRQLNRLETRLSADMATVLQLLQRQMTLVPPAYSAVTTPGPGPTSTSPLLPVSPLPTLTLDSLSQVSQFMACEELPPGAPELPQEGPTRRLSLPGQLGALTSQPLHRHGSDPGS
The species named for series [8] is Mus musculus. Briefly: Antidiabetic activity in C57B6 DIO mouse assessed as reduction in fasting glucose level at 0.3 mg/g of food after 31 days by HPLC analysis relative to untreated control. The series is classed as functional. Also noted: scale not given: the % may be the effect or the level left. The gist of the method:
as §2

Series [9] can be described thus: Cmax in Beagle dog at 5 mg/kg, po. Particulars: in vivo.
Series [10] in a line: Tmax in C57B6 mouse at 10 mg/kg, po. Format: ADME, organism-based. Also noted: dose 10 mg/kg, route oral. The settings on record: in vivo. The gist of the method:
(§4)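 Male C57B6 mice. IV dose of 2 mg/kg in 50% DMSO/50% PEG200. Oral dose of 10 mg/kg in 2% Tween/0.5% methyl cellulose in water. Values are PK parameters from the iv and po arms.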

Series [11] can be described thus: Cmax in C57B6 mouse at 10 mg/kg, po. The settings on record: in vivo. Format: ADME, organism-based. Also noted: dose 10 mg/kg, route oral. The gist of the method:
as §4

A short description of series [12]: Clearance in C57B6 mouse at 2 mg/kg, iv. Format: ADME, organism-based. Also noted: dose 2 mg/kg, route intravenous. Particulars: in vivo. Put shortly:
as §4

For series [13], the system named is Mus musculus. Description: Ex vivo inhibition of 11beta-HSD1 in C57B16 mouse epididymal fat assessed as conversion of [3H]-cortisone to [3H]-cortisol at 10 mg/kg, po after 5 hrs by HPLC analysis relative to vehicle-treated control. The series is classed as functional. Put shortly: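 Mice were dosed orally at 10 mg/kg. Epididymal fat was collected 5 h after dosing for the ex vivo readout.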

A short description of series [14]: AUC in Beagle dog at 2 mg/kg, iv. The settings on record: plasma. The series is classed as ADME, organism-based, Canis lupus familiaris. Also noted: dose 2 mg/kg, route intravenous. Put shortly: as §3
The species named for series [15] is Mus musculus. Description: Antidiabetic activity in C57B6 DIO mouse assessed as reduction in fasting insulin level at 0.3 mg/g of food after 31 days by HPLC analysis relative to untreated control. The series is classed as functional. Also noted: scale not given: the % may be the effect or the level left. Put shortly: as §2
Series [16] is filed under the species Mus musculus. Description: Antidiabetic activity in C57B6 DIO mouse assessed as reduction in fed glucose level at 0.3 mg/g of food after 31 days by HPLC analysis relative to untreated control. The series is classed as functional. Also noted: scale not given: the % may be the effect or the level left. The gist of the method:
as §2

Series [17] can be described thus: Volume of distribution at steady state in Sprague-Dawley rat at 2 mg/kg, iv. The series is classed as ADME, organism-based. Also noted: dose 2 mg/kg, route intravenous. Particulars: in vivo, read-out: Vdss. Put shortly: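 Sprague-Dawley rats given a single iv dose of 2 mg/kg in 50% DMSO/50% PEG200. A separate oral arm received 10 mg/kg in 2% Tween/0.5% methyl cellulose in water.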

A short description of series [18]: Tmax in Beagle dog at 5 mg/kg, po. Particulars: in vivo.
Series [19] concerns the target T2, Peroxisome proliferator-activated receptor gamma (Homo sapiens, UniProt P37231).
T2 sequence (P37231 whole entry): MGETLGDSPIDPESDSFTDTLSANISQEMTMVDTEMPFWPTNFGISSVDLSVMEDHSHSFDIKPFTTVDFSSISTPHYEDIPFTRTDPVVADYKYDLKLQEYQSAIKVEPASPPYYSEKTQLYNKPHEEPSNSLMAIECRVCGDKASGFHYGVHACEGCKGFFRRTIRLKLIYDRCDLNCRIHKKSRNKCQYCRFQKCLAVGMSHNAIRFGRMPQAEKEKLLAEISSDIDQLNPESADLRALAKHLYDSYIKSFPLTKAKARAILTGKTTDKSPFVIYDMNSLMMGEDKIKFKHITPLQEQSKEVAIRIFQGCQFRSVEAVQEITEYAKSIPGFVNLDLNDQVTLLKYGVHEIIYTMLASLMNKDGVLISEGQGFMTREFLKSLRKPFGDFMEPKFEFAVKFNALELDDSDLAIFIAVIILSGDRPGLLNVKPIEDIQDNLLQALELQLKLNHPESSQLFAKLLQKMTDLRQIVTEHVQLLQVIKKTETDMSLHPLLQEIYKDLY
Description: Inhibition of PPARgamma (unknown origin).

Series [20] can be described thus: AUC in Sprague-Dawley rat at 10 mg/kg, po. Format: ADME, organism-based. Also noted: dose 10 mg/kg, route oral. Particulars: plasma. Put shortly:
as §1

Series [21] is described as follows: Oral bioavailability in Beagle dog at 5 mg/kg. The settings on record: in vivo.
Series [22] concerns Canis familiaris. Briefly: Toxicity in dog at 100 to 1000 mg/kg. Format: organism-based, Canis lupus familiaris. Also noted: dose 100-1000 mg/kg. The settings on record: in vivo. The gist of the method:
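Dogs were dosed at 100, 300 and 1000 mg/kg in a 14-day safety assessment and metabolism study.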

pIC50: −log10 of the molar value.

We go through 1 compound from ChEMBL document CHEMBL2321820, “Discovery of HSD-621 as a Potential Agent for the Treatment of Type 2 Diabetes” (ACS Med Chem Lett, 2013).

As usually defined, the half-life is how long it takes for the measured level to halve. As a reminder, the AUC is the area under the concentration-time curve, a measure of exposure. Broadly, the pIC50 is the IC50 on a negative log10 scale, so that one unit is a factor of ten. One may read the Cmax as the maximum level reached in the sampled fluid or tissue. In general, Tmax refers to the time from dosing to the highest level. One may read the clearance as the volume of plasma or blood freed of the substance per unit of time. A word on the inhibition in vivo: it is how much of the control response was suppressed. What is called bioavailability is the share of a dose that reaches the circulation, judged against a reference dose that is usually intravenous.

As for `C[C@@H]1CN(c2ccc(F)cc2C(F)(F)F)CCN1S(=O)(=O)c1ccc([C@@](O)(C(N)=O)C(F)(F)F)s1`, the half-life in series [1] was 8.6 h; in series [6] it was 20.3 h. Moreover, the AUC in series [2] was found to be 4310 ng·h/mL; in series [14], 32400 ng·h/mL; in series [20], 6540 ng·h/mL. Further, the pIC50 in series [3] and in series [19] was < 4.00 each time. In addition, the Activity result in series [4] is “Non-toxic”; in series [5], 44%; in [7], “Not Active”; in series [8], 15%; in series [15] it was 33%; in series [16], 19%. For the same compound, the Activity entry in series [22] is reported as “Non-toxic”. The Cmax in series [9] was 1440 ng/mL; in [11], 987 ng/mL. Also, the results for the Tmax in series [10] and in [18] were 2 h and 2.8 h, respectively. In series [12], this compound registered a clearance of 9 mL/min/kg. Also, the inhibition in vivo at 10 mg/kg in [13] turned out to be 75%. In [17], the Vd is 3.8 L/kg. In series [21], the bioavailability amounted to 54%.
